Tests used:
[1] = biological target: Epidermal growth factor receptor (Homo sapiens, UniProt P00533); experiment: Inhibition of EGFR in human RPMI-8226 cells incubated for 2 hrs by ELISA; type: cell-based
[2] = biological target: Histone deacetylase 2 (Homo sapiens, UniProt Q92769); experiment: Inhibition of HDAC2 in human RPMI-8226 cells incubated for 2 hrs by ELISA; type: cell-based
Method in brief: (§1)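 Target levels measured by ELISA kits in RPMI-8226 cells. Cells were seeded and grown 24 h at 37 °C, then exposed 72 h to a semi-log series of concentrations. Sample was incubated 2 h at 37 °C, followed by detection reagents A and B (1 h each), TMB substrate and stop solution, with OD read at 450 nm. IC50 was taken from sigmoidal dose-response nonlinear regression of % activity.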

[3] = biological target: Tubulin; experiment: Inhibition of Tubulin in human RPMI-8226 cells incubated for 2 hrs by ELISA; type: cell-based; method in brief: as §1
[4] = biological target: Histone deacetylase 3 (Homo sapiens, UniProt O15379); experiment: Inhibition of HDAC3 in human RPMI-8226 cells incubated for 2 hrs by ELISA; type: cell-based; method in brief: as §1
[5] = biological target: T1, Histone deacetylase 8 (Homo sapiens, UniProt Q9BY41); experiment: Inhibition of HDAC8 in human RPMI-8226 cells incubated for 2 hrs by ELISA; type: cell-based; method in brief: as §1
T1 sequence (Q9BY41 whole entry): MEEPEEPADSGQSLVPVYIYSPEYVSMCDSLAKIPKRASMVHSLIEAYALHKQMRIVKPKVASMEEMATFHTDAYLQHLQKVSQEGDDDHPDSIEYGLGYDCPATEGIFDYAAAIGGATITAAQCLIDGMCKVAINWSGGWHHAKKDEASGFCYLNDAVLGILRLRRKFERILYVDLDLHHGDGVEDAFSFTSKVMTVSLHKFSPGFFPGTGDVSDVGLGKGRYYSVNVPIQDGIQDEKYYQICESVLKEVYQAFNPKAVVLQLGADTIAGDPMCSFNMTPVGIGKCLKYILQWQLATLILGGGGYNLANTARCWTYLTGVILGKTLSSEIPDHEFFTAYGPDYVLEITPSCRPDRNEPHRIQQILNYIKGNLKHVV

[6] = biological target: Vascular endothelial growth factor receptor 2 (Homo sapiens, UniProt P35968); experiment: Inhibition of VEGFR2 in human RPMI-8226 cells incubated for 2 hrs by ELISA; type: cell-based
[7] = biological target: Histone deacetylase 1 (Homo sapiens, UniProt Q13547); experiment: Inhibition of HDAC1 in human RPMI-8226 cells incubated for 2 hrs by ELISA; type: cell-based; method in brief: as §1
[8] = test system: RPMI-8226; experiment: Induction of ROS accumulation in human RPMI-8226 cells incubated for 2 hrs by ELISA (reference value: 26.06 +/- […]); type: functional
[9] = test system: RPMI-8226; experiment: Induction of apoptosis in human RPMI-8226 cells assessed as Caspase-3 level incubated for 24 hrs by ELISA (reference value: 35.3 pg/ml); type: functional
[10] = test system: RPMI-8226; experiment: Induction of apoptosis in human RPMI-8226 cells assessed as Caspase-9 level incubated for 24 hrs by ELISA (reference value: 1.63 +/- […]); type: functional
[11] = test system: RPMI-8226; experiment: Induction of apoptosis in human RPMI-8226 cells assessed as Caspase-7 level incubated for 24 hrs by ELISA (reference value: 0.359 +/- 0.016 ng/ml); type: functional
[12] = test system: RPMI-8226; experiment: Induction of apoptosis in human RPMI-8226 cells assessed as Bcl-2 level incubated for 24 hrs by ELISA (reference value: 4.857 +/- […]); type: functional
[13] = test system: RPMI-8226; experiment: Induction of apoptosis in human RPMI-8226 cells assessed as PARP-1 level incubated for 24 hrs by ELISA (reference value: 0.151 +/- […]); type: functional
[14] = test system: RPMI-8226; experiment: Induction of apoptosis in human RPMI-8226 cells assessed as BAX level incubated for 24 hrs by ELISA (reference value: 56 +/- […]); type: functional

Sequence of Histone deacetylase 3 (O15379 whole entry): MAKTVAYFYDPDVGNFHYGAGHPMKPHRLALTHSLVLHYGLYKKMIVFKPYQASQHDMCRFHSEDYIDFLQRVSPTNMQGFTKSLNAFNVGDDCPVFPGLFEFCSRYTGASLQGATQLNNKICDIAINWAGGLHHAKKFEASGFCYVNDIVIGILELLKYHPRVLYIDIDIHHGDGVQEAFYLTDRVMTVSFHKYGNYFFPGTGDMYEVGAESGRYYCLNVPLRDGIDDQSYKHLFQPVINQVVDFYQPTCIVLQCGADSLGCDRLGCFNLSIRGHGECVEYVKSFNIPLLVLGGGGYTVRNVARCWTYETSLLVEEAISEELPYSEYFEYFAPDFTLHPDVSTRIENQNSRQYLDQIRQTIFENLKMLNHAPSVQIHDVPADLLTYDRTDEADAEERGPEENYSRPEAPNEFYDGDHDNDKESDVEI
Sequence of Histone deacetylase 2 (Q92769 whole entry): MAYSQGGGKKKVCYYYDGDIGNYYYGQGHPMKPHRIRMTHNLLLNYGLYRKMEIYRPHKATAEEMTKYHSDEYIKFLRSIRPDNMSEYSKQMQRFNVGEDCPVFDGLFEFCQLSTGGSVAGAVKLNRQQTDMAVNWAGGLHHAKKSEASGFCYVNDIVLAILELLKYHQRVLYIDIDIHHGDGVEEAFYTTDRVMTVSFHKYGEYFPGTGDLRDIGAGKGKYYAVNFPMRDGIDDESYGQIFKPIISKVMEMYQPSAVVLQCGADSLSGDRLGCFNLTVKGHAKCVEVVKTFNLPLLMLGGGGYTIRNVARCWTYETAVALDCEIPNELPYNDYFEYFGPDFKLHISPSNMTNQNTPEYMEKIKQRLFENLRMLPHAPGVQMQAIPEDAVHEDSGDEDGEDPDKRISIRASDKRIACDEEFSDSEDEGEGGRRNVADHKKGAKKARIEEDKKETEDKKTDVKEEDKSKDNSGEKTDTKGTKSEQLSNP
Sequence of Histone deacetylase 1 (Q13547 whole entry): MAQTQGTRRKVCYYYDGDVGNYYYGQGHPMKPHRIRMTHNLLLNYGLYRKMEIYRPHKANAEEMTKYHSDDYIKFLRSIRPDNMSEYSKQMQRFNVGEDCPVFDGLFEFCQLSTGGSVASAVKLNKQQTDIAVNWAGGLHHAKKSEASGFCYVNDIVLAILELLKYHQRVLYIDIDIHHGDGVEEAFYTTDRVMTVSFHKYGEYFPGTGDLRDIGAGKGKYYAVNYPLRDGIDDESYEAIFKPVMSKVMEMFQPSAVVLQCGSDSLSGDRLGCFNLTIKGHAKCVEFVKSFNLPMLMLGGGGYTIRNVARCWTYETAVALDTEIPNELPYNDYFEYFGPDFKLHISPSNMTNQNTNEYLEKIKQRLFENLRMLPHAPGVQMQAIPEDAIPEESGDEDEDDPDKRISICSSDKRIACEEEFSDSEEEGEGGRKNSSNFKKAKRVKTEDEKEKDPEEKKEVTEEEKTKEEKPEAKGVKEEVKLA
Sequence of Vascular endothelial growth factor receptor 2 (P35968 whole entry): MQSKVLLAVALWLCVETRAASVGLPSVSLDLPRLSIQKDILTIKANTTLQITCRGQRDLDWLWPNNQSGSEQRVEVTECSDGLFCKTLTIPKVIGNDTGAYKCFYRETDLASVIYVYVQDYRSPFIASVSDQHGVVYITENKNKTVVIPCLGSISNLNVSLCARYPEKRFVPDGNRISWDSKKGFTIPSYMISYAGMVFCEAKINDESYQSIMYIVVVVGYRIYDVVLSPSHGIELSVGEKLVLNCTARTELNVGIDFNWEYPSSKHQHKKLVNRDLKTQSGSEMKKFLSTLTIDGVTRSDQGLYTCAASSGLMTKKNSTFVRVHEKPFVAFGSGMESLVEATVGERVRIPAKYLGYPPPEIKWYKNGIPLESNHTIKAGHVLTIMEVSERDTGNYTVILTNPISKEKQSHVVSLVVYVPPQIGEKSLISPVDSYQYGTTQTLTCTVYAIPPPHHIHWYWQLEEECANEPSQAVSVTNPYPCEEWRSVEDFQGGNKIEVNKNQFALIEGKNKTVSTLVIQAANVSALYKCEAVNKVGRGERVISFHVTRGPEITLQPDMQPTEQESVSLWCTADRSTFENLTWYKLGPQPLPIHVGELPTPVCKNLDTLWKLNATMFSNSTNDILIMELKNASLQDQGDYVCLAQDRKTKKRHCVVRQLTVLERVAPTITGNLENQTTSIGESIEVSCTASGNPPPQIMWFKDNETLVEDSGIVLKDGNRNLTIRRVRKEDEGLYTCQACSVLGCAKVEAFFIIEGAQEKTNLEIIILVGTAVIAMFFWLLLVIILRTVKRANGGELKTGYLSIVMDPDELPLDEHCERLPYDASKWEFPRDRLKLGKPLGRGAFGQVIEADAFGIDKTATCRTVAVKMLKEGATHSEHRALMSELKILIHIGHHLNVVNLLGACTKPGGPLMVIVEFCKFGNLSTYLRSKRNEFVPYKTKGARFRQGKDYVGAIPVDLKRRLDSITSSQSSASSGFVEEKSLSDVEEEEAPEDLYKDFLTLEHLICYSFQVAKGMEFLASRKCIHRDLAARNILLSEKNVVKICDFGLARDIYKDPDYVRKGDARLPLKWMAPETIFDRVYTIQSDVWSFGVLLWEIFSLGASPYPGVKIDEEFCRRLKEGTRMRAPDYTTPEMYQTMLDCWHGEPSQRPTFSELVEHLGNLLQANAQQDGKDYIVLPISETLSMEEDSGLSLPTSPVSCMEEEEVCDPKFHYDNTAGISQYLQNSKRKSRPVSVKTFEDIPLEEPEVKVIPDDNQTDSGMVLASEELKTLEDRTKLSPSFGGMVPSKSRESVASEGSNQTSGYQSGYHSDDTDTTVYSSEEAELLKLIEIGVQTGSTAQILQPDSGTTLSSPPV
Sequence of Epidermal growth factor receptor (P00533 whole entry): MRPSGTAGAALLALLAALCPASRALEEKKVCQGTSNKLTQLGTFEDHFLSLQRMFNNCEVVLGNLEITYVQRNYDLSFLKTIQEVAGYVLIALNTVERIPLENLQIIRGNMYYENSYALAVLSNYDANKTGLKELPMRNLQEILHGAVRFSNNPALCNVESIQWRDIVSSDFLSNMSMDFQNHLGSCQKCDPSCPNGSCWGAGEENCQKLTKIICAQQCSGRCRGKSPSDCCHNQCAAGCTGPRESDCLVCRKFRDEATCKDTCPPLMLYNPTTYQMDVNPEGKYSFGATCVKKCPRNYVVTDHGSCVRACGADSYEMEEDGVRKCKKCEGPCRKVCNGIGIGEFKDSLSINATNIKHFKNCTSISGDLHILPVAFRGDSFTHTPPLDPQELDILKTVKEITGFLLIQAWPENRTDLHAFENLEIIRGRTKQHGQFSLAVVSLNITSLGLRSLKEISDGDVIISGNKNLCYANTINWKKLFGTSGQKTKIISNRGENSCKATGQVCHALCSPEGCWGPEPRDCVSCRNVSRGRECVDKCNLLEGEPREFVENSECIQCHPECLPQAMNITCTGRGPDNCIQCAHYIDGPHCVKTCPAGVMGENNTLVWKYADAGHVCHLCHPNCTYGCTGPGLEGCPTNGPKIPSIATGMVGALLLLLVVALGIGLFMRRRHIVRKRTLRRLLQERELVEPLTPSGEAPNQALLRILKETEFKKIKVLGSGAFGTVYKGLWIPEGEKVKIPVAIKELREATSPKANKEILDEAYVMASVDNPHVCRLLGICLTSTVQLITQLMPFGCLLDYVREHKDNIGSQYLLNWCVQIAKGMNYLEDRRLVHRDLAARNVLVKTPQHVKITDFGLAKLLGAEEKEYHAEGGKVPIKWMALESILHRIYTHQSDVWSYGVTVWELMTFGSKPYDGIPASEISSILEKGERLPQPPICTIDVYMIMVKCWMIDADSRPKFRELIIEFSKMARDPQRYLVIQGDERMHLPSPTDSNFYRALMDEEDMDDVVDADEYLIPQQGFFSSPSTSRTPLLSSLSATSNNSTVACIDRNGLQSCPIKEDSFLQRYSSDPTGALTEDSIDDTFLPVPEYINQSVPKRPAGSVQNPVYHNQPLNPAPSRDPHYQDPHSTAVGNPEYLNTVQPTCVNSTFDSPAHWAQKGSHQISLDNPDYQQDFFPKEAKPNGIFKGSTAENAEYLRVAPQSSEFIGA

`COc1ccc(/C=C/C(=O)c2nnn(-c3ccc(Cl)cc3)c2C)cc1OC` was tested, and the IC50 [1] was 36 nM, the IC50 [2] was 2900 nM and the IC50 [3] was 9.77 nM. For the same molecule, the IC50 [4] was 3000 nM, the IC50 [5] was 47 nM and the IC50 [6] was 388 nM. The IC50 [7] was 1530 nM.

`CC(C)C[C@H](NC(=O)[C@H](Cc1ccccc1)NC(=O)c1cnccn1)B(O)O` [BORTEZOMIB] showed an IC50 [2] of 800 nM, an IC50 [4] of 1180 nM and an IC50 [5] of 72 nM. For the same molecule, the IC50 [7] was 620 nM.

In the case of `COc1cc2ncnc(Nc3ccc(F)c(Cl)c3)c2cc1OCCCN1CCOCC1` [GEFITINIB], the Activity [8] is reported as 80.92 pg/mL.

`CN[C@@H]1C[C@H]2O[C@@](C)([C@@H]1OC)n1c3ccccc3c3c4c(c5c6ccccc6n2c5c31)C(=O)NC4` [STAUROSPORINE] was tested, and the Activity [9] was 449.8 pg/mL, the Activity [10] was 24.97 ng/mL and the Activity [11] was 1.508 ng/mL. The Activity [12] was 0.4081 ng/mL, the Activity [13] was 0.245 ng/mL and the Activity [14] was 336.16 pg/mL.

From ChEMBL document CHEMBL4680183, “1,2,3-Triazole-Chalcone hybrids: Synthesis, in vitro cytotoxic activity and mechanistic investigation of apoptosis induction in multiple myeloma RPMI-8226” (Eur J Med Chem, 2020)
